# Results: article PMC5837702 (Toxicological Sciences, 2017)
# Values joined by “and” are separate entries in the source; they are usually repeats but may differ in a detail not shown here. Equal values may be shown once. “Also recorded” adds a separate entry of the source.
# Experiments:
# bacteria [1] = conditions: cited from earlier work; for Mutagenic activity: 1 µg/plate, similar experimental conditions, ref Vanhaecke etal., 2008b
# rat intestinal tissues = conditions: ref Nicken etal., 2015; cited from earlier work
# BALB/c 3T3 cells = conditions: non-cytotoxic concentrations; ref Nicken etal., 2015; cited from earlier work
# bacteria [2] = assay: Ames test; type: cell-based; conditions: 1 µg/plate, expectation of the authors
# [3] = tested on: Balb/c 3T3 clone A31-1-1 cells; assay: BALB/c 3T3 cell transformation assay; type: cell-based; conditions: for Induction of foci / cell transformation: concentrations of up to 50 µM
# [4] = tested on: human colon epithelial cells from a different origin; conditions: in presence of sulfotransferases; ref Herbst etal. (2006); cited from earlier work
# [5] = tested on: mouse fibroblast C3H/M2 cells; conditions: ref Pfau etal., 1999, cited from earlier work; for Malignant transformation: in the presence of rat-liver S9; for Cell transformation: without metabolic activation
# [6] = tested on: Salmonella Typhimurium TA98; assay: Bacterial reverse mutation test; type: cell-based; conditions: for Induction of revertant colonies compared with vehicle control: absence of metabolic activation; for Induction of revertants: presence of S9
# [7] = tested on: complex human gut microbiota; assay: MelQx transformation by complex human colon microbiota; type: in vitro ADME; conditions: absence of glycerol, 100 μM MelQx, 37 °C, 72 h
# Procedure, shortened: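 Faecal microbiota from a healthy person were immobilised in gellan-xanthan gel beads under strict anaerobiosis and inoculated (30% v/v) into a proximal-colon reactor (37 °C, pH 5.7). It was linked to a distal-colon reactor (37 °C, pH 6.8). PC and DC effluents seeded triplicate mYCFA batch fermentations. Supernatants were alkalinised with Na2CO3, extracted thrice with ethyl acetate, concentrated and analysed by LC-ESI-MS2.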
# L. rossiae DSM 15184 = assay: Microbial MelQx transformation in mYCFA with glycerol; type: in vitro ADME, Lactobacillus rossiae; conditions: 100 µM MelQx, anaerobic, 37 °C, 3 days
# [8] = tested on: human colon epithelial cells (HCEC); assay: Cytotoxicity, CellTiter-Glo luminescent cell viability assay; type: cell-based; conditions: for LOAEL / NOAEL / BMD5 / BMD10 / BMDU5 / BMDL10 / BMDL5 / BMDU10 / IC50: 24 h; for BMD5: 5% benchmark dose; for BMD10: 10% benchmark dose; for BMDU5: highest benchmark dose upper bound, Hill models; for BMDU5 / BMDL5: 5% response; for BMDL10: lower bound; for BMDL10 / BMDU10: 10% response; for BMDL5: lowest benchmark dose lower bound, exponential models; for BMDU10: upper bound; for IC10 (95% CI): mean of 3 experiments; for IC50: Homo sapiens, read-out: IC50 (95% CI)
# L. reuteri ATCC 55730 = assay: Microbial MelQx transformation in mYCFA with glycerol; type: in vitro ADME, Lactobacillus reuteri; conditions: 100 µM MelQx, anaerobic, 37 °C, 3 days
# [9] = Stability of MelQx-M1 under Ames assay conditions; type: in vitro ADME; conditions: 10% rat liver S9, 1 µM, 30 min, 37 °C
# [10] = −S9, dose 5 µg/plate, positive control
# [11] = +S9, dose 0.08 µM (0.01 µg/plate)
# [12] = +S9, dose 0.2 µM (0.23 µM in text; 0.03 µg/plate MelQx, 0.04 MelQx-M1)
# [13] = +S9, dose 0.8 µM (0.11 µg/plate MelQx, 0.13 MelQx-M1)
# [14] = +S9, dose 2.3 µM (0.32 µg/plate MelQx, 0.40 MelQx-M1)
# [15] = +S9, dose 7.7 µM (1.1 µg/plate MelQx, 1.3 MelQx-M1)
# [16] = −S9, dose 0.08 µM (0.01 µg/plate)
# [17] = −S9, dose 0.2 µM (0.03 µg/plate MelQx, 0.04 MelQx-M1)
# [18] = −S9, dose 0.8 µM (0.11 µg/plate MelQx, 0.13 MelQx-M1)
# [19] = −S9, dose 2.3 µM (0.32 µg/plate MelQx, 0.40 MelQx-M1)
# [20] = −S9, dose 7.7 µM (1.1 µg/plate MelQx, 1.3 MelQx-M1)
# [21] = 0.1 µM, 72 h exposure, n = 9–10
# [22] = 0.5 µM, 72 h exposure, n = 9–10
structure (smiles),measurement,setting,value
"C[n+]1c2n(c3ncc(-c4ccccc4)cc31)CCC(O)N2.[Cl-] (stereo not drawn) [PhIP-M1, 7-hydroxy-5-methyl-3-phenyl-6,7,8,9-tetrahydropyrido[3’,2’:4,5]imidazo[1,2-a]pyrimidin-5-ium chloride]",Mutagenic activity,bacteria [1],46 ± 2 revertants/µg
same,Cytotoxicity,rat intestinal tissues,not being cytotoxic
same,Malignant transformation of BALB/c 3T3 cells,BALB/c 3T3 cells,did not induce malignant transformation; also recorded: does not induce cell transformation
same,Expected mutagenic activity,bacteria [2],50 revertants/µg
Cc1ccc2cc3c(ccc4ccccc43)c3c2c1CC3 [3-methylcholanthrene],Number of foci per plate,"[3]; 15 µM, positive control","Medium (control), 0.1% DMSO, 15 µM 3-methylcholanthrene (MCA, positive control) induced 0.2 ± 0.4, 0 ± 0, and 14.1 ± 4.5 foci per plate, respectively. NT, not tested in this study. Data are displayed as mean ± SD (n = 9–10)."
"Cn1c(NO)nc2ncc(-c3ccccc3)cc21 [N-OH-PhIP, 2-hydroxyamino-1-methyl-6-phenylimidazo[4,5-b]pyridine]",Malignant transformation,[4],induced malignant transformation
"Cn1c(N)nc2ncc(-c3ccccc3)cc21 [PhIP, 2-amino-1-methyl-6-phenylimidazo[4,5-b]pyridine]",Mutagenic activity,bacteria [1],1700 revertants/µg
same,Malignant transformation,[5],all induced malignant transformation
same,Cell transformation,[5],none of the HCAs induced cell transformation
"O=[N+]([O-])c1ccc2c(c1)Cc1ccccc1-2 [2-nitrofluorene, 2-Nitrofluorene]",Mutagenic activity,[6]; [10],616 ± 18 revertants/plate
"Cc1cnc2ccc3c(nc(N)n3C)c2n1 [MelQx, 2-Amino-3,8-dimethylimidazo[4,5-f]quinoxaline]",Transformation of MelQx to MelQx-M1,[7],no transformation
same,Mutagenic activity,[6]; [11],352 ± 4 revertants/plate
same,Mutagenic activity,[6]; [12],980 ± 20 revertants/plate
same,Mutagenic activity,[6]; [13],1264 ± 38 revertants/plate
same,Mutagenic activity,[6]; [14],1449 ± 132 revertants/plate
same,Mutagenic activity,[6]; [15],>1500 revertants/plate
same,Mutagenic activity,"[6]; +S9, dose 23–769 µM (3.2–107 µg/plate)",>1500 revertants/plate
same,Induction of revertant colonies compared with vehicle control,[6],did not induce a significantly higher number of revertant colonies
same,Induction of revertants,[6],induced a significant and concentration-dependent increase of the number of revertants
same,Mutagenic activity,[6]; [16],23 ± 1 revertants/plate
same,Mutagenic activity,[6]; [17],21 ± 2 revertants/plate
same,Mutagenic activity,[6]; [18],20 ± 1 revertants/plate
same,Mutagenic activity,[6]; [19],21 ± 1 revertants/plate
same,Mutagenic activity,[6]; [20],20 ± 1 revertants/plate
same,Mutagenic activity,"[6]; −S9, dose 23–769 µM (3.2–107 µg/plate)",21–22 revertants/plate
same,Transformation efficiency on the basis of peak area (LC-ESI-MS2),L. rossiae DSM 15184,72% ± 1.5%
same,Mutagenicity relative to PhIP,"bacteria [1]; Ames test, ref Pfau etal., 1999",about 10 times
same,LOAEL,[8],50 µM
same,NOAEL,[8],10 µM
same,BMD5,[8],26.5 µM
same,BMD10,[8],55.2 µM
same,BMDU5,[8],55.8 µM
same,BMDL10,[8],8.8 µM
same,BMDL5,[8],4.1 µM
same,BMDU10,[8],87.6 µM
same,Concentrations that reduced cell viability,[8]; 24 h exposure,≥ 50 µM
same,IC10 (95% CI),[8]; 24 h exposure,52 (31–87) µM
same,IC50,[8],272 µM
same,Number of foci per plate,[3]; [21],0.1 ± 0.3
same,Number of foci per plate,[3]; [22],0.5 ± 0.7
same,Number of foci per plate,"[3]; 5 µM, 72 h exposure, n = 9–10",0.1 ± 0.3
same,Number of foci per plate,"[3]; 10 µM, 72 h exposure, n = 9–10",0.6 ± 0.7
same,Number of foci per plate,"[3]; 50 µM, 72 h exposure, n = 9–10",0.6 ± 1.2
same,Induction of foci / cell transformation,[3],neither MelQx nor MelQx-M1 induced a significant amount of foci; also recorded: no detectable cell transformation
same,Malignant transformation,[5],all induced malignant transformation
same,Cell transformation,[5],none of the HCAs induced cell transformation
same,Transformation efficiency on the basis of peak area (LC-ESI-MS2),L. reuteri ATCC 55730,87% ± 0.9%
"Cc1cnc2ccc3c(c2n1)N1CCC(O)N=C1N3C (stereo not drawn) [MelQx-M1, 9-hydroxyl-2,7-dimethyl-7,9,10,11-tetrahydropyrimido[2′,1′:2,3]imidazo[4,5-f]quinoxaline]",Mutagenic activity,[6]; [11],44 ± 1 revertants/plate
same,Mutagenic activity,[6]; [12],66 ± 5 revertants/plate
same,Mutagenic activity,[6]; [13],182 ± 13 revertants/plate
same,Mutagenic activity,[6]; [14],358 ± 4 revertants/plate
same,Mutagenic activity,[6]; [15],770 ± 7 revertants/plate
same,Mutagenic activity,"[6]; +S9, dose 23 µM (4.0 µg/plate)",1000 ± 20 revertants/plate
same,Mutagenic activity,"[6]; +S9, dose 77–769 µM (14–135 µg/plate)",>1500 revertants/plate
same,Induction of revertant colonies compared with vehicle control,[6],did not induce a significantly higher number of revertant colonies
same,Mutagenic activity relative to MelQx in terms of revertants/plate,[6]; after microbial transformation of MelQx to MelQx-M1,3%–26%
same,Induction of revertants,[6],induced a significant and concentration-dependent increase of the number of revertants
same,Mutagenic activity,[6]; [16],21 ± 1 revertants/plate
same,Mutagenic activity,[6]; [17],21 ± 1 revertants/plate
same,Mutagenic activity,[6]; [18],21 ± 1 revertants/plate
same,Mutagenic activity,[6]; [19],22 ± 2 revertants/plate
same,Mutagenic activity,[6]; [20],31 ± 2 revertants/plate
same,Mutagenic activity,"[6]; −S9, dose 23 µM (4.0 µg/plate)",32 ± 3 revertants/plate
same,Mutagenic activity,"[6]; −S9, dose 77–769 µM (14–135 µg/plate)",41–54 revertants/plate
same,LOAEL,[8],350 µM
same,NOAEL,[8],200 µM
same,BMD5,[8],262.2 µM
same,BMD10,[8],334.6 µM
same,BMDU5,[8],334 µM and 333.7 µM
same,BMDL10,[8],272.8 µM
same,BMDL5,[8],204 µM and 204.1 µM
same,BMDU10,[8],366.1 µM
same,IC10 (95% CI),[8]; 24 h exposure,316 (285–351) µM
same,IC50,[8],617 µM
same,Number of foci per plate,[3]; [21],1.1 ± 1.2
same,Number of foci per plate,[3]; [22],0.1 ± 0.3
same,Number of foci per plate,"[3]; 1 µM, 72 h exposure, n = 9–10",0.5 ± 0.7
same,Number of foci per plate,"[3]; 2 µM, 72 h exposure, n = 9–10",0.1 ± 0.3
same,Number of foci per plate,"[3]; 3 µM, 72 h exposure, n = 9–10",0.1 ± 0.3
same,Number of foci per plate,"[3]; 4 µM, 72 h exposure, n = 9–10",0.2 ± 0.4
same,Number of foci per plate,"[3]; 5 µM, 72 h exposure, n = 9–10",0 ± 0
same,Number of foci per plate,"[3]; 6 µM, 72 h exposure, n = 9–10",0.6 ± 0.8
same,Number of foci per plate,"[3]; 7 µM, 72 h exposure, n = 9–10",0.7 ± 1.5
same,Number of foci per plate,"[3]; 10 µM, 72 h exposure, n = 9–10",1.4 ± 2.2
same,Number of foci per plate,"[3]; 50 µM, 72 h exposure, n = 9–10",0 ± 0
same,Induction of foci / cell transformation,[3],neither MelQx nor MelQx-M1 induced a significant amount of foci; also recorded: no detectable cell transformation
same,Stability in the presence of S9,[9],generation of small amounts of MelQx as a decomposition product
"Nc1ccc([N+](=O)[O-])cc1N [4-NPD, 4-nitro-o-phenylenediamine]",Mutagenic activity,[6]; [10],695 ± 5 revertants/plate
"Cn1c(N)nc2c3cccnc3ccc21 [IQ, 2-amino-3-methylimidazo[4,5-f]quinoline]",Malignant transformation,[5],all induced malignant transformation
same,Cell transformation,[5],none of the HCAs induced cell transformation
